Source: PubChem BioAssay
Hits are enriched below; roughly 4.7% of the tested compounds scored in any of these assays.
RGS4 inh: human RGS4 inhibition; P49798; HEK293 M3R/RGS4 inducible, Fluo-4 calcium flux; hits give high values; triggered by carbachol at its EC20; B-score at 10 µM; hit rate 0.45% among 310,000;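 active = B-score, a plate-corrected calcium signal, over three deviations above library mean, with baseline fluorescence within five deviations of library mean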;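 also: RGS4 expression induced by doxycycline in cells with stable M3 receptor; B-score is computed from the integrated fluorescence ratio over baseline after carbachol; higher B-score means a larger calcium signal and so more RGS4 inhibition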
Target sequence (P49798 whole entry, looked up): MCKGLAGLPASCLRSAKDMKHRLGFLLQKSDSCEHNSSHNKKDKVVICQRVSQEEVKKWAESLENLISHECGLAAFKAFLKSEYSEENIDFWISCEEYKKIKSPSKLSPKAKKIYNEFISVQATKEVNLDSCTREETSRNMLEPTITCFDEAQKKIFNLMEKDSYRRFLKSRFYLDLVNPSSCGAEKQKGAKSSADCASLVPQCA
Cl transport mod: KCC2 (human) Cl- transport modulation | B-score of Tl+ flux slope (higher = more flux/activation; lower = inhibition) at 10 µM | hit rate 2.2% among 190,000 | KCC2 cells, thallium flux FluoZin-2 fluorescence | Q9H2X9;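 active = thallium flux slope and its plate-corrected score both differing from the plate sample mean at a set confidence after two filtering rounds, in either direction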;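 also: slope of fluorescence scaled to starting intensity during 10 to 20 s after thallium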
MrgX1 PAM: human MrgX1 positive allosteric modulation, primary screen; hit rate 0.63% among 310,000; B-score at 10 µM; AID 588675; MrgX1-HEK293, Fluo-4 calcium flux, FDSS; hits give high values; Q96LB2;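 active = plate-corrected calcium response at least 3 library SD above typical, normal starting fluorescence, not activating the receptor alone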;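 also: compound read alongside a low EC10 to EC30 dose of BAM8-22 agonist; peak minus trough fluorescence over baseline measured at the second addition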
Target sequence (Q96LB2 whole entry, looked up): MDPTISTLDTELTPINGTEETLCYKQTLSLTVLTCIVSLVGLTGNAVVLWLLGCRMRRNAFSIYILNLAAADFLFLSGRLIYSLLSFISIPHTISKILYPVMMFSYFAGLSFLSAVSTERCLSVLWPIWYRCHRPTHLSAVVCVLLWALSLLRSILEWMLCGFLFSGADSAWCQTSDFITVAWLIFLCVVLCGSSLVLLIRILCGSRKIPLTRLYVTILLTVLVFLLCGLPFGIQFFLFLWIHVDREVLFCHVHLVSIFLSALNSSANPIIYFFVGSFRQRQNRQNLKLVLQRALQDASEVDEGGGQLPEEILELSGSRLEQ
RGS4 act: RGS4 potentiation or activation; HEK293 M3R/inducible RGS4, carbachol calcium flux Fluo4; hits give low values; B-score at 10 µM; hit rate 0.92% among 310,000;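 active = B-score of the integrated calcium signal more than 4 SD below the library mean, with starting fluorescence not abnormally high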;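 also: negative B-score means reduced calcium response which marks RGS4 activation or potentiation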
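Material: Inducible-RGS4 HEK293 cells carrying M3 receptor; also added: carbachol at ECmax as muscarinic agonist stimulus; incubation: compound preincubation 20 min at room temperature before agonist; signal: Fluo4-AM (2 µM) calcium-flux fluorescence, kinetic read; measure: integrated calcium ratio converted to B score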
MrgX1 agonist: activates human MrgX1 receptor signaling. Q96LB2. MrgX1-HEK293 cells, Fluo-4 calcium fluorescence, agonist mode; hits give high values. B-score at 10 µM. hit rate 0.44% among 310,000;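 active = calcium response B-score plate-corrected fluorescence ratio at least 3 library SD, with starting fluorescence B-score inside 5 SD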
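Test system: Stable human MrgX1 HEK293 cell line | Schedule: Overnight plating before 1 h dye loading | Read-out basis: Baseline-normalised fluorescence change ratio, B-scored | Detection: Kinetic calcium dye fluorescence, Fluo-4 NW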
MrgX1 antag: blocks BAM8-22 activation of human MrgX1 receptor; AID 588676; hit rate 1.3% among 310,000; Q96LB2; MRGX1-HEK293 calcium flux, Fluo-4, BAM8-22 antagonism; hits give low values; B-score at 10 µM;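 active = calcium-response B-score plate-corrected more than 3 library SD below zero, starting fluorescence within 5 deviations, no agonist response on first addition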;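 also: peak minus trough fluorescence over baseline after final BAM8-22 challenge near maximal dose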
MrgX1 ag confirm: confirmation of human MrgX1 receptor agonists; hit rate 78% among 600; MrgX1-HEK293, Fluo-4 calcium fluorescence, FDSS; shares compounds with MrgX1 agonist; activation, % at 10 µM;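 active = calcium signal rise, corrected for plate position, at least 3 library SD high, with starting brightness within 5 such deviations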
HEK293 Ca flux: activity in parental HEK293 cells lacking MrgX1; shares compounds with MrgX1 antag; Fluo-4 calcium fluorescence, FDSS; fluorescence ratio F(max-min)/F0 at 10 µM; hit rate 2% among 4,000; AID 624111;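 active = duplicate-averaged calcium fluorescence ratio at least three times the standard deviation of buffer wells, a nonspecific response in parental cells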
HEK293 Ca counter: MrgX1 allosteric activator counter-screen hit in parental HEK293 cells | shares compounds with MrgX1 antag | parental HEK293 calcium flux, Fluo-4 fluorescence ratio; hits give high values | fluorescence ratio F(max-min)/F0 at 10 µM | hit rate 0.4% among 4,000 | AID 624114;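 active = calcium fluorescence ratio, averaged over duplicates, at least 3 SD of the buffer-well ratio, meaning a nonspecific response in receptor-free cells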;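 also: untransfected parental HEK293 lacking MrgX1 used as counterscreen for MrgX1 allosteric activators; fluorescence change taken during the second addition on a kinetic imager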
HEK293 Ca cntr2: counter-screen for MrgX1 activators: effect in parental HEK293 cells; shares compounds with MrgX1 antag; hit rate 8.7% among 4,000; Fluo-4 calcium fluorescence (FDSS); hits give high values; fluorescence ratio F(max-min)/F0 at 10 µM;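 active = calcium fluorescence ratio at least three times the spread of buffer wells, meaning a non-specific response in parental cells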
The depositor's hits bear a star; i = inactive; x = no result shown.

SMILES	RGS4 inh	Cl transport mod	MrgX1 PAM	RGS4 act	MrgX1 agonist	MrgX1 antag	MrgX1 ag confirm	HEK293 Ca flux	HEK293 Ca counter	HEK293 Ca cntr2
O=C(Nc1ccc(F)cc1F)c1ccccc1NC(=O)C1CC=CCC1C(=O)O (centres undefined)	i	x	i	i	i	i	x	x	x	x
Cc1cccc(NS(=O)(=O)c2ccc(OCC(=O)N3CCCC3)cc2)c1	i	x	i	i	i	i	x	x	x	x
O=C(O)C1CCN(C(=O)CSc2nc3ccccc3c(=O)n2-c2ccc(Cl)cc2)CC1	i	x	i	i	i	i	x	x	x	x
COc1cc(OC)cc(C(=O)NC(=S)NNC(=O)Cc2cccs2)c1	i	1.1	i	i	72*	i	535%*	i	i	102*
Nc1nc2ccccc2cc1-c1cccs1	i	x	i	i	45*	i	196%*	i	i	i
CCNC(=S)Nc1cccc([N+](=O)[O-])c1	i	-0.035	i	i	i	i	x	x	x	x
O=C(CC(=O)c1c(F)cccc1Cl)c1ccccc1O	i	x	i	i	53*	i	326%*	i	i	73*
CCOC(=O)c1cc2sccc2n1Cc1ccccc1	i	0.67	i	i	i	i	x	x	x	x
Cc1ccc(-c2csc(N=C(N)N)n2)c(C)c1	i	-0.54	i	i	76*	i	104%*	i	i	i
CCn1c(SCC(=O)N2CCCC2)nnc1-c1ccco1	i	x	i	i	i	i	x	x	x	x
Cc1cc2c(c(=O)o1)C(CCC1CCCCC1)C(C#N)=C(N)O2 (centres undefined)	i	1.8	i	i	28*	i	i	i	i	i
COc1ccccc1-c1c(C)oc2cc(OC(=O)c3ccco3)ccc2c1=O	i	-0.33	i	i	i	i	x	x	x	x
CC1=Nc2ccc(C)c3nc(C)cc(c23)N1c1ccc(C)cc1	i	-0.47	i	i	38*	i	191%*	i	i	i
NCCC(=O)N1c2ccccc2Sc2ccc(Cl)cc21	i	x	i	i	79*	i	244%*	i	i	i
Cc1cc2nc3ccc(N(C)C)cc3nc2cc1N	i	x	i	i	26*	i	259%*	i	i	i
COc1cc(/C=C2\C(=N)N3N=CSC3=NC2=O)ccc1OS(=O)(=O)c1ccccc1	i	x	i	i	73*	i	383%*	i	i	77*
CC(=O)c1cccc(NC(=O)c2cc(S(=O)(=O)N3CCOCC3)cs2)c1	i	x	i	i	i	i	x	x	x	x
CCCC(C(=O)NC1CCCC1)N(CC1CCCO1)C(=O)CNS(=O)(=O)c1ccc(F)cc1 (centres undefined)	i	x	i	i	i	i	x	x	x	x
Cc1ccc(C)c(N/C(N)=N/c2nc(C)cc(C)n2)c1	i	-0.71	i	i	59*	i	385%*	i	i	85*
COc1cc2c(cc1OC)C(c1ccccc1C(F)(F)F)CC(=O)N2 (centres undefined)	i	x	i	i	29*	i	i	i	i	i
O=C(C1Cc2ccccc2CN1S(=O)(=O)c1ccc(F)cc1)N1CCCCC1 (centres undefined)	i	0.46	i	i	33*	i	243%*	i	i	74*
CCO[C@H]1OC(C(=O)Nc2ccccc2)=C[C@@H](c2coc3ccccc3c2=O)[C@@H]1CCCO	i	-1.6	i	i	i	i	x	x	x	x
